Activity calls are given as the source filed them. The calls are words filed in the database; no cut-off is given here.
Tests used:
Salmonella typhimurium [1] = test: Mutagenicity in Salmonella typhimurium TA98 assessed as number of revertants at 1000 ug/plate by Ames test (reference value: 23 +/- 3); format: toxicity, organism-based; conditions: salmonella enterica subsp. enterica serovar typhimurium
Salmonella typhimurium [2] = test: Mutagenicity in Salmonella typhimurium TA1535 assessed as assessed as mutagenic index at 4 ug/plate by Ames test; format: toxicity, organism-based; conditions: salmonella enterica subsp. enterica serovar typhimurium
In short: (§1)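 Ames preincubation test. Strain culture was grown 12 h at 37 °C in nutrient broth, then mixed with compound in DMSO (final 4, 20, 100, 500, 1000 per plate) and buffer in top agar with trace histidine. This was plated on glucose minimal agar for 48 h at 37 °C. Mutagenic index = revertants with compound / DMSO control revertants, from three independent repeats.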

Mus musculus [3] = test: Neurotoxicity in albino Carworth Farms No.1 mouse at 30 mg/kg, ip after 4 hrs by rotarod test; format: toxicity, organism-based; conditions: in vivo
In short: (§2)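 Mice (albino Carworth Farms No.1) were dosed i.p. at 30, 100 or 300 mg/kg in 0.5% methylcellulose. They were tested 0.5 and 4 h later on a 1-inch knurled rod rotating at 6 rpm. Neurotoxicity was scored if a mouse could not stay on the rod for at least 1 min in each of three trials. Results are given as animals toxic/animals tested, with deaths noted.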

Salmonella typhimurium [4] = test: Mutagenicity in Salmonella typhimurium TA100 assessed as number of revertants at 4 ug/plate by Ames test (reference value: 77 +/-4); format: toxicity, organism-based; conditions: salmonella enterica subsp. enterica serovar typhimurium
In short: (§3)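 Salmonella TA100 preincubation Ames assay: overnight-type 12 h broth culture at 37 °C, compound in DMSO at final 4–1000 per plate, top agar with trace histidine, glucose minimal agar, 48 h at 37 °C. Revertant colonies per plate were counted, with a DMSO negative control and a sodium azide positive control. Three independent repetitions were run.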

Mus musculus [5] = test: Neurotoxicity in albino Carworth Farms No.1 mouse at 100 mg/kg, ip after 4 hrs by rotarod test; format: toxicity, organism-based; conditions: in vivo; in short: as §2
Mus musculus [6] = test: Anticonvulsant activity in albino Carworth Farms No.1 mouse assessed as protection against maximal electroshock-induced seizures at 100 mg/kg, ip after 4 hrs; format: functional, organism-based
In short: (§4)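 Mouse i.p. screen in Carworth Farms No.1 albino mice at 30, 100 or 300 mg/kg in 0.5% methylcellulose. Testing was at 0.5 and 4 h after injection, by maximal electroshock or by subcutaneous pentetrazol challenge. Scoring was number protected / number used.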

Salmonella typhimurium [7] = test: Mutagenicity in Salmonella typhimurium TA1535 assessed assessed as mutagenic index at 100 ug/plate by Ames test; format: toxicity, organism-based; conditions: salmonella enterica subsp. enterica serovar typhimurium
Salmonella typhimurium [8] = test: Mutagenicity in Salmonella typhimurium TA98 assessed as number of revertants at 100 ug/plate by Ames test (reference value: 23 +/- 3); format: toxicity, organism-based; conditions: salmonella enterica subsp. enterica serovar typhimurium
Salmonella typhimurium [9] = test: Mutagenicity in Salmonella typhimurium TA1535 assessed as assessed as mutagenic index at 20 ug/plate by Ames test; format: toxicity, organism-based; conditions: salmonella enterica subsp. enterica serovar typhimurium; in short: as §1
Salmonella typhimurium [10] = test: Mutagenicity in Salmonella typhimurium TA100 assessed as number of revertants at 1000 ug/plate by Ames test (reference value: 77 +/-4); format: toxicity, organism-based; conditions: salmonella enterica subsp. enterica serovar typhimurium; in short: as §3
Salmonella typhimurium [11] = test: Mutagenicity in Salmonella typhimurium TA98 assessed as mutagenic index at 4 ug/plate by Ames test; format: toxicity, organism-based; conditions: salmonella enterica subsp. enterica serovar typhimurium
Salmonella typhimurium [12] = test: Mutagenicity in Salmonella typhimurium TA100 assessed as mutagenic index at 20 ug/plate by Ames test; format: toxicity, organism-based; conditions: salmonella enterica subsp. enterica serovar typhimurium; in short: as §1
Salmonella typhimurium [13] = test: Mutagenicity in Salmonella typhimurium TA100 assessed as mutagenic index at 100 ug/plate by Ames test; format: toxicity, organism-based; conditions: salmonella enterica subsp. enterica serovar typhimurium; in short: as §1
[14] = Lipophilicity of the compound using 75% methanol in water at 1 mg/ml by RT-TLC analysis; format: physicochemical; conditions: buffer
In short: (§5)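 Reversed-phase TLC with a methanol–water mobile phase at the stated methanol content (v/v). Compounds were spotted from 1 mg/mL methanol solutions after 1 h chamber saturation and located under UV light. Rf was measured and RM = log(1/Rf − 1) calculated.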

Mus musculus [15] = test: Anticonvulsant activity in albino Carworth Farms No.1 mouse assessed as protection against subcutaneous dosed pentetrazol-induced seizures at 100 mg/kg, ip after 0.5 hrs; format: functional, organism-based; in short: as §4
[16] = Lipophilicity of the compound using 90% methanol in water at 1 mg/ml by RT-TLC analysis; format: physicochemical; conditions: buffer; in short: as §5
Salmonella typhimurium [17] = test: Mutagenicity in Salmonella typhimurium TA100 assessed as number of revertants at 500 ug/plate by Ames test (reference value: 77 +/-4); format: toxicity, organism-based; conditions: salmonella enterica subsp. enterica serovar typhimurium; in short: as §3
Mus musculus [18] = test: Anticonvulsant activity in albino Carworth Farms No.1 mouse assessed as protection against maximal electroshock-induced seizures at 300 mg/kg, ip after 0.5 hrs; format: functional, organism-based; in short: as §4
Mus musculus [19] = test: Anticonvulsant activity in albino Carworth Farms No.1 mouse assessed as protection against maximal electroshock-induced seizures at 100 mg/kg, ip after 0.5 hrs; format: functional, organism-based; in short: as §4
Salmonella typhimurium [20] = test: Mutagenicity in Salmonella typhimurium TA100 assessed as number of revertants at 20 ug/plate by Ames test (reference value: 77 +/-4); format: toxicity, organism-based; conditions: salmonella enterica subsp. enterica serovar typhimurium; in short: as §3
Mus musculus [21] = test: Anticonvulsant activity in albino Carworth Farms No.1 mouse assessed as protection against maximal electroshock-induced seizures at 30 mg/kg, ip after 4 hrs; format: functional, organism-based; in short: as §4
[22] = Lipophilicity of the compound using 95% methanol in water at 1 mg/ml by RT-TLC analysis; format: physicochemical; conditions: buffer; in short: as §5
Salmonella typhimurium [23] = test: Mutagenicity in Salmonella typhimurium TA1535 assessed as mutagenic index at 1000 ug/plate by Ames test; format: toxicity, organism-based; conditions: salmonella enterica subsp. enterica serovar typhimurium
Salmonella typhimurium [24] = test: Mutagenicity in Salmonella typhimurium TA98 assessed as mutagenic index at 1000 ug/plate by Ames test; format: toxicity, organism-based; conditions: salmonella enterica subsp. enterica serovar typhimurium
Salmonella typhimurium [25] = test: Mutagenicity in Salmonella typhimurium TA100 assessed as assessed as mutagenic index at 1000 ug/plate by Ames test; format: toxicity, organism-based; conditions: salmonella enterica subsp. enterica serovar typhimurium; in short: as §1
Salmonella typhimurium [26] = test: Mutagenicity in Salmonella typhimurium TA1535 assessed as number of revertants at 4 ug/plate by Ames test (reference value: 10 +/- 3); format: toxicity, organism-based; conditions: salmonella enterica subsp. enterica serovar typhimurium
Mus musculus [27] = test: Anticonvulsant activity in albino Carworth Farms No.1 mouse assessed as protection against subcutaneous dosed pentetrazol-induced seizures at 100 mg/kg, ip after 4 hrs; format: functional, organism-based; in short: as §4
Mus musculus [28] = test: Anticonvulsant activity in albino Carworth Farms No.1 mouse assessed as protection against subcutaneous dosed pentetrazol-induced seizures at 300 mg/kg, ip after 4 hrs; format: functional, organism-based; in short: as §4
Salmonella typhimurium [29] = test: Mutagenicity in Salmonella typhimurium TA98 assessed as mutagenic index at 500 ug/plate by Ames test; format: toxicity, organism-based; conditions: salmonella enterica subsp. enterica serovar typhimurium
Salmonella typhimurium [30] = test: Mutagenicity in Salmonella typhimurium TA100 assessed as mutagenic index at 4 ug/plate by Ames test; format: toxicity, organism-based; conditions: salmonella enterica subsp. enterica serovar typhimurium; in short: as §1
Salmonella typhimurium [31] = test: Mutagenicity in Salmonella typhimurium TA98 assessed as number of revertants at 4 ug/plate by Ames test (reference value: 23 +/- 3); format: toxicity, organism-based; conditions: salmonella enterica subsp. enterica serovar typhimurium
Mus musculus [32] = test: Neurotoxicity in albino Carworth Farms No.1 mouse at 300 mg/kg, ip after 4 hrs by rotarod test; format: toxicity, organism-based; conditions: in vivo; in short: as §2
Salmonella typhimurium [33] = test: Mutagenicity in Salmonella typhimurium TA100 assessed as number of revertants at 100 ug/plate by Ames test (reference value: 77 +/-4); format: toxicity, organism-based; conditions: salmonella enterica subsp. enterica serovar typhimurium; in short: as §3
Mus musculus [34] = test: Neurotoxicity in albino Carworth Farms No.1 mouse at 300 mg/kg, ip after 0.5 hrs by rotarod test; format: toxicity, organism-based; conditions: in vivo; in short: as §2
Mus musculus [35] = test: Anticonvulsant activity in albino Carworth Farms No.1 mouse assessed as protection against subcutaneous dosed pentetrazol-induced seizures at 300 mg/kg, ip after 0.5 hrs; format: functional, organism-based; in short: as §4
Salmonella typhimurium [36] = test: Mutagenicity in Salmonella typhimurium TA98 assessed as mutagenic index at 20 ug/plate by Ames test; format: toxicity, organism-based; conditions: salmonella enterica subsp. enterica serovar typhimurium

In the case of CCC(CO)NC(=O)/C=C/c1ccccc1 (racemic), the Activity (Salmonella typhimurium [1]) is reported as 19, the Activity_index (Salmonella typhimurium [2]) is reported as 1.1 and the Activity (Mus musculus [3]) is reported as “Non-toxic”. For the same compound, the Activity (Salmonella typhimurium [4]) was 68, the Activity (Mus musculus [5]) was “Non-toxic” and the Activity (Mus musculus [6]) was “inactive”. It also gave an Activity_index (Salmonella typhimurium [7]) of 1.4, an Activity (Salmonella typhimurium [8]) of 22 and an Activity_index (Salmonella typhimurium [9]) of 0.5. It also gave an Activity (Salmonella typhimurium [10]) of 64, an Activity_index (Salmonella typhimurium [11]) of 0.9 and an Activity_index (Salmonella typhimurium [12]) of 0.8. The Activity_index (Salmonella typhimurium [13]) was 0.8, the Rm [14] was -0.19 and the Activity (Mus musculus [15]) was “inactive”. The Rm [16] was -0.55, the Activity (Salmonella typhimurium [17]) was 72 and the Activity (Mus musculus [18]) was “Active”. The Activity (Mus musculus [19]) was “inactive”, the Activity (Salmonella typhimurium [20]) was 62 and the Activity (Mus musculus [21]) was “inactive”. It also gave a Rm [22] of -0.66, an Activity_index (Salmonella typhimurium [23]) of 1.3 and an Activity_index (Salmonella typhimurium [24]) of 0.8. The Activity_index (Salmonella typhimurium [25]) was 0.8, the Activity (Salmonella typhimurium [26]) was 11 and the Activity (Mus musculus [27]) was “inactive”. For the same compound, the Activity (Mus musculus [28]) was “inactive”, the Activity_index (Salmonella typhimurium [29]) was 0.9 and the Activity_index (Salmonella typhimurium [30]) was 0.9. The Activity (Salmonella typhimurium [31]) was 21, the Activity (Mus musculus [32]) was “Non-toxic” and the Activity (Salmonella typhimurium [33]) was 64. For the same compound, the Activity (Mus musculus [34]) was “Non-toxic”, the Activity (Mus musculus [35]) was “Active” and the Activity_index (Salmonella typhimurium [36]) was 1.
In the case of O=C(/C=C/c1ccccc1)N[C@H]1CCCC[C@@H]1O (racemic), the Activity (Salmonella typhimurium [1]) is reported as 18, the Activity_index (Salmonella typhimurium [2]) is reported as 0.5 and the Activity (Mus musculus [3]) is reported as “Non-toxic”. For the same compound, the Activity (Salmonella typhimurium [4]) was 71, the Activity (Mus musculus [5]) was “Non-toxic” and the Activity (Mus musculus [6]) was “inactive”. It also gave an Activity_index (Salmonella typhimurium [7]) of 0.6, an Activity (Salmonella typhimurium [8]) of 20 and an Activity_index (Salmonella typhimurium [9]) of 1.4. For the same compound, the Activity (Salmonella typhimurium [10]) was 70, the Activity_index (Salmonella typhimurium [11]) was 1 and the Activity_index (Salmonella typhimurium [12]) was 1. The Activity_index (Salmonella typhimurium [13]) was 0.9, the Rm [14] was -0.09 and the Activity (Mus musculus [15]) was “inactive”. The Rm [16] was -0.43, the Activity (Salmonella typhimurium [17]) was 73 and the Activity (Mus musculus [18]) was “inactive”. For the same compound, the Activity (Mus musculus [19]) was “Active”, the Activity (Salmonella typhimurium [20]) was 79 and the Activity (Mus musculus [21]) was “inactive”. The Rm [22] was -0.52, the Activity_index (Salmonella typhimurium [23]) was 0.6 and the Activity_index (Salmonella typhimurium [24]) was 0.8. The Activity_index (Salmonella typhimurium [25]) was 0.9, the Activity (Salmonella typhimurium [26]) was 5 and the Activity (Mus musculus [27]) was “inactive”. For the same compound, the Activity (Mus musculus [28]) was “inactive”, the Activity_index (Salmonella typhimurium [29]) was 0.8 and the Activity_index (Salmonella typhimurium [30]) was 0.9. For the same compound, the Activity (Salmonella typhimurium [31]) was 22, the Activity (Mus musculus [32]) was “Toxic” and the Activity (Salmonella typhimurium [33]) was 72. The Activity (Mus musculus [34]) was “Toxic”, the Activity (Mus musculus [35]) was “inactive” and the Activity_index (Salmonella typhimurium [36]) was 0.9.

Reference: ChEMBL document CHEMBL3739352, “Anticonvulsant activity, crystal structures, and preliminary safety evaluation of N-trans-cinnamoyl derivatives of selected (un)modified aminoalkanols” (Eur J Med Chem, 2016)
